Shown are actives, neighbours in structure and some others; about 2.6% of the full set was active somewhere.
Platelet DG rel: inhibitors of platelet dense granule secretion, primary screen, cell-based, MLPCN, human platelets. human platelet-rich plasma, SFLLRN dense granule ATP release, luminescence. inhibition, %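 (compounds screened at 7.5 µM in platelet-rich plasma)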. 300,000 tested, 0.22% active. AID 1663, 2009;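 active means mean replicate score, as percent of positive control, at or above 50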
SENP7 block: SENP7 protease inhibitors, primary screen, biochemical, luminescence, uHTS; inhibition, % at 5 µM; recombinant SENP7, Z-RLRGG-aminoluciferin luminescence, 40 min; 330,000 tested, 1.5% active; Sentrin-specific protease 7 (Homo sapiens), Q9BQF6;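 active means inhibition above about 50% at the single test dose, limit read from the data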;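 further: plate controls were DMSO with enzyme for no effect and no enzyme buffer wells for full effect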
SENP8 block-1: human SENP8 protease inhibitors, primary screen, biochemical, fluorescence, Nedd8 protein substrate, uHTS; Sentrin-specific protease 8 (Homo sapiens), Q96LD8; recombinant SENP8; inhibition, % at 20 µM; 360,000 tested, 0.64% active; AID 602440, 2012; in the data active means inhibition mostly above about 40%, no sharp cut-off; inactive means mostly below about 27%
Target sequence (Q96LD8 whole entry, looked up): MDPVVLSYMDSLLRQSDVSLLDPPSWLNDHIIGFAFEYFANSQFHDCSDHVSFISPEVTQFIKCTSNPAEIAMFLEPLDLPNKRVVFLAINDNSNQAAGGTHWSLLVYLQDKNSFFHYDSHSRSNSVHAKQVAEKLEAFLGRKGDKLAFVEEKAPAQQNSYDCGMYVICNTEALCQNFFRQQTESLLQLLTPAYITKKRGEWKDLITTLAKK
SENP6 block: SENP6 protease inhibitors, primary screen, biochemical, luminescence, uHTS | Sentrin-specific protease 6 (Homo sapiens), Q9GZR1 | Recombinant SENP6 catalytic domain, aminoluciferin luminescence | inhibition, % at 10 µM | 330,000 tested, 1.8% active | AID 2599, 2010;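 active means inhibition above about 50% at the single tested dose, limit read from the data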;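 further: plate controls were DMSO wells with enzyme for no effect and DMSO wells lacking enzyme for full effect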
Target sequence (Q9GZR1 628-1112 limits assumed): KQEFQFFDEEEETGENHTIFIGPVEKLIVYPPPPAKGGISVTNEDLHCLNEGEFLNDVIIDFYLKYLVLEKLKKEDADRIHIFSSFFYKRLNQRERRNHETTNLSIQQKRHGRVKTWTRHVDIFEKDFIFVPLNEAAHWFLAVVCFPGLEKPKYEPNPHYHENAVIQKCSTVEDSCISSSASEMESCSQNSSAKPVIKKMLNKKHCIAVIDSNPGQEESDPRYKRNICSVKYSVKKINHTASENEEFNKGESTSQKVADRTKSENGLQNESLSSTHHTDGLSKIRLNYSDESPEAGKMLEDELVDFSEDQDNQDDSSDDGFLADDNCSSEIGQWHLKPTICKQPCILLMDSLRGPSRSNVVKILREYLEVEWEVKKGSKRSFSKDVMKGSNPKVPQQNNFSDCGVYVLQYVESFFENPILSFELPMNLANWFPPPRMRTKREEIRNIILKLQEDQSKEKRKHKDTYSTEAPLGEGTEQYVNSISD
SENP8 block-2: SENP8 protease inhibitors, primary screen, biochemical, luminescence. Sentrin-specific protease 8 (Homo sapiens), Q96LD8. 330,000 tested, 1.2% active. inhibition, % at 10 µM. AID 2540, 2010. purified SENP8, Z-RLRGG-aminoluciferin cleavage; in the data active means inhibition above about 50%
SENP1 FRET inh: human SENP1 catalytic domain inhibitors, primary screen, biochemical, FRET, uHTS | Sentrin-specific protease 1 (Homo sapiens), Q9P0U3 | recombinant SENP1 catalytic domain, CyPet-SUMO1-YPet FRET cleavage | inhibition, % at 10 µM | 360,000 tested, 0.21% active;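 active means inhibition at least 30% at 10 µM, raw YFP signal under a set limit, fluorescence ratio 0.5 to 1.5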;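 further: 0% = enzyme with DMSO and 100% = no enzyme wells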
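Test system: recombinant human SENP1 catalytic domain, His6-tagged / Medium: pH 8 Tris buffer with EDTA, NaCl, BME, BSA, NP40, catalase / Also added: SUMO1 FRET substrate flanked by Cypet and Ypet, 25 nM / Times: 50 min reaction at room temperature / Signal: FRET, CFP and YFP emission / Control set: no-enzyme low control and enzyme-plus-DMSO high control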
* = called active by the depositor; ? = inconclusive; . = no result shown.

SMILES	Platelet DG rel	SENP7 block	SENP8 block-1	SENP6 block	SENP8 block-2	SENP1 FRET inh
Cc1ccc(Nc2nc3ccccc3s2)cc1	12.0	87.4*	9.2	82.3*	72.4*	1.6
O=C(CSc1nnc(SCc2ccccc2)s1)N/N=C/c1ccc(C(=O)O)cc1	-1.4	23.7	14.1	20.1	51.2*	-1.2
O=[N+]([O-])c1ccc(Sc2cccc[n+]2[O-])c2nonc12	19.8	.	15.0	.	.	40.7*
CC(=O)N(/N=C1\Sc2ccccc2C1=O)c1ccccc1	.	.	73.8*	.	.	7.1
Cc1cc(C=O)c(C)n1-c1ccc(NC2CCCC2)c([N+](=O)[O-])c1	-1.2	4.9	41.9*	-10.2	0.4	6.7
COc1ccc(NC(=O)C2CCCN(c3nn4c(=O)cc(C)nc4s3)C2)cc1 (stereo not drawn)	103.7*	-1.1	3.0	-8.4	2.9	0.0
Cc1cccc(OC(C)C(=O)Nc2nccs2)c1 (stereo not drawn)	-1.9	-1.7	26.7	-3.7	3.1	-2.5
Nc1ccc2nc(-c3cccnc3)[nH]c2c1	2.2	9.0	-161.1	18.2	0.0	-1.7
C[C@@H]1CN([C@@H](C)CO)C(=O)CCCn2nncc2CO[C@@H]1CN(C)S(=O)(=O)c1ccc(F)cc1	.	.	19.2	.	.	1.2
O=C(Nc1cc2ccccc2oc1=O)c1ccccc1	24.1	98.1*	-36.2	-8.6	93.9*	1.3
O=C(CSCc1ccco1)c1cccs1	85.4*	-2.8	27.2	-6.6	-10.0	-9.1
O=c1c2c(nc3cc(-c4ccccc4Cl)[nH]n13)CCS2	3.4	36.9	-282.4	85.5*	76.8*	-34.8
COc1cccc(-c2nnc(SCC(=O)NCc3ccc4c(c3)OCO4)n2Cc2ccco2)c1	-4.6	-5.9	24.2	1.2	-1.4	-4.9
CC(C)Cn1c(N)c(C(=O)COC(=O)/C=C/c2ccccc2)c(=O)n(C)c1=O	-8.5	-12.9	-0.3	-6.4	-8.0	-3.5
CC(/C=C/c1ccc(O)cc1)=NNc1ccccc1	.	.	-12.7	.	.	-7.9
COc1ccccc1NC(=O)CN1CCN(CC(=O)Nc2ccc(C)c(F)c2)CC1	7.5	1.7	19.3	-4.6	-2.4	-0.1
COc1ccccc1N1CCN(S(=O)(=O)CCNC(=O)C2CCCCC2)CC1	-4.6	-3.9	16.2	-8.1	-9.3	-1.4
CC(C)(C)NC(=O)C(c1ccc(O)cc1)N(C(=O)CCC(=O)Nc1ccccn1)c1ccc(F)cc1 (stereo not drawn)	-0.8	0.0	6.4	-6.1	0.3	0.0
COc1ccc(NC(=O)c2cc(S(=O)(=O)N3CCc4ccccc43)cn2C)cc1	97.9*	16.6	9.7	-6.4	-4.9	3.1
O/C=c1\ccc2cccc3nc(C(F)(F)F)nc1c23	2.6	3.0	45.6*	15.3	14.7	-22.5
Cc1cc(O)c2c(c1O)C(=O)[C@]13C(=C2O)C(=O)[C@@H]2[C@@H](O)[C@H]1[C@@H]1[C@H](O)[C@H]3C(=O)C3=C(O)c4c(O)cc(C)c(O)c4C(=O)[C@]312	.	8.8	19.8*	39.8	35.4	-85.3
NC(=O)N1CCN(C(=O)c2ccco2)CC1	50.8*	6.9	16.4	9.1	-3.6	2.2
Clc1cccc(Cl)c1C1Nc2cccc3cccc(c23)N1	11.1	8.2	-5.5	42.4	14.1	7.3
COc1cccc(N=Nc2c(N)[nH]n3c(=O)c4c(nc23)CCCC4)c1	0.6	10.0	49.9*	2.9	-3.0	3.7
CCCC(=O)NC(c1ccco1)c1cc([N+](=O)[O-])c2cccnc2c1O (stereo not drawn)	1.1	7.3	53.3*	15.3	5.8	2.3
SMILES	Platelet DG rel	SENP7 block	SENP8 block-1	SENP6 block	SENP8 block-2	SENP1 FRET inh
O=C(CSc1nc(=O)n2ccccc2n1)N1CCCCCC1	30.5	9.5	-11.0	-4.6	5.3	-1.2
O=C(NN1CCCCC1)c1cnn2c(C(F)F)cc(-c3ccccc3)nc12	1.3	7.7	-1.0	-12.3	0.0	0.4
O=[N+]([O-])c1ccc(O)c(/C=N/n2c(CO)nc3ccccc32)c1	11.4	10.8	20.3	-2.0	-7.2	-15.0
COc1ccc(C(=O)COC(=O)c2ccc3c(c2)OCO3)c(OC)c1	.	1.2	-3.2	10.7	6.1	1.4
O=C(NCC(=O)N(CC1CCCO1)C(C(=O)NC1CCCC1)c1ccc(F)cc1)c1ccco1 (stereo not drawn)	.	-0.2	21.3	-12.4	-6.0	-0.4
Cc1ccc(CSc2nnc(SCC(=O)N/N=C/c3ccc(C(=O)O)cc3)s2)cc1	-0.8	55.1*	10.0	91.7*	71.8*	0.8
Cc1cc(C)cc(OCC(=O)O/N=C(\N)c2ccccn2)c1	0.3	6.6	17.0	-20.2	-6.4	2.1
COc1cc(/C=N/N=C(\N)c2nonc2N)cc(OC)c1O	15.8	-7.6	34.0	-10.8	-2.2	16.7
COc1ccc2c(=O)cc(-c3ccncc3)oc2c1OC	.	.	9.4	.	.	3.2
Cc1cccc(-c2cc3nc(C)cc(C)n3n2)c1	5.0	78.1*	-314.8	-2.9	53.5*	3.7
Cc1cc(C)n2[nH]c(=O)c(N=Nc3cccc(Cl)c3)c2n1	4.7	1.0	47.9*	-10.2	3.9	1.1
Cc1oc(/N=C/c2ccccc2O)c(C#N)c1C	-5.6	-3.8	-7.5	5.7	-10.3	-10.4
O=C1C=C(NCCc2cc(Br)c(O)c(Br)c2)C(=O)c2ncccc21	.	.	115.7*	.	.	3.7
CN(C(=O)c1ccccc1C(=O)OCC(=O)Nc1ccccc1)c1ccccc1	.	-2.4	5.5	-8.9	-13.3	0.0
Cc1ccc(CSc2nnc(SCC(=O)N/N=C/c3ccccc3OCC(=O)O)s2)cc1	-3.9	22.5	18.5	87.9*	59.5*	-1.9
CC1=NN(c2ccccc2)C(=O)C1N=Nc1ccc(C)cc1 (stereo not drawn)	-11.7	2.5	.	3.9	-1.5	.
CCC(C(=O)Nc1ccc(S(=O)(=O)N2CCN(C)CC2)cc1)c1ccccc1 (stereo not drawn)	-6.4	13.3	5.2	7.6	-0.7	2.1
C=C[C@@]1(C)CC(=O)[C@]2(O)[C@@]3(C)[C@@H](O)CCC(C)(C)[C@@H]3[C@H](O)[C@H](OC(C)=O)[C@@]2(C)O1	89.6*	1.8	-2.1	-4.2	-1.1	0.7
COc1cccc(NC(=O)/C=C/c2ccccc2[N+](=O)[O-])c1	4.7	93.7*	34.2	97.8*	90.5*	1.1
CCN(CC)C(=O)[C@H]1CC(CC(=O)NCc2ccco2)C(=O)N2CCc3c([nH]c4ccc(OC)cc34)[C@]12C (stereo partly drawn)	.	6.3	11.2	.	.	2.8
O=C(NC(c1ccc(Cl)cc1)c1cc(Cl)c2cccnc2c1O)c1cccnc1 (stereo not drawn)	?	.	37.6	.	.	61.6*
O=C(CCN1CCN(c2ccccc2)CC1)N/N=C/c1ccc(O)c(O)c1O	5.1	.	62.4*	.	.	6.5
CCOc1cc(/C=C2/SC(=S)NC2=O)ccc1OC(=O)c1ccco1	0.0	4.5	20.4	3.2	3.3	74.8*
COC1=C(C)C(=O)C2=C(C1=O)C1C3CC4=C(C(=O)C(OC)=C(C)C4=O)C(CNC(=O)C(C)=O)N3C(C#N)C(C2)N1C (stereo not drawn)	.	.	54.9*	.	.	2.6
Nc1ccc(O)c2c1C(=O)c1ccccc1C2=O	3.9	3.0	65.1*	4.5	5.3	-14.2
Cc1cc(C)nc(N/N=C/c2cccc([N+](=O)[O-])c2)n1	11.1	0.4	19.9	-8.3	4.9	1.8
O=C(CSc1ccccc1)NNC(=O)c1ccncc1	.	9.9	2.1	-7.3	-7.2	1.1
